# Published values pooled from the literature.
# Each line is one published result; the experiments were not run side by side.
# Target: Cannabinoid receptor 1 (CNR1, Homo sapiens, UniProt P21554)
SMILES,test,conditions,measurement,result
CCOC(=O)C(CC)(CCCSCCOCCOCCNc1ccc([N+](=O)[O-])c2nonc12)NC(=O)c1ccc(C2CC2)c(Cc2ccc(F)cc2)n1 (racemic),"ligand displacement, radioligand",cell membranes,Ki,383 nM
CCCCCn1cc(C(=O)C2C(C)(C)C2(C)C)c2ccccc21,"GTPγS binding, agonist, radiometric",cell membranes,EC50,98 nM
O=C(c1ccc2c(c1)c1ccccc1n2CCN1CCOCC1)c1cc2ccccc2[nH]1,"ligand displacement, radioligand",cell membranes,Ki,1200 nM
CCCCCc1cc(O)c2c(c1)OC(C)(C)[C@@H]1CC=C(C)[C@H](O)[C@@H]21,"ligand displacement, radioligand",cell membranes,Ki,31 nM
CCOC(=O)[C@H](CSC)NC(=O)c1ccc(C2CC2)c(Cc2ccc(F)cc2)n1,"ligand displacement, radioligand",cell membranes,Ki,19 nM
CCCc1cc(O)c2c(c1)OC(C)(C)[C@@H]1CCC(C)=C[C@@H]21,"ligand displacement, radioligand",cell membranes,Ki,22 nM
N#Cc1c(Oc2cccc(OS(=O)(=O)CCCC(F)(F)F)c2)cccc1C(F)(F)F,"calcium signal, agonist",,EC50,519 nM
C/C(N)=N\C(=N/S(=O)(=O)c1ccc(C(F)(F)F)cc1)N1C[C@H](c2ccccc2)C(c2ccc(Cl)cc2)=N1,"ligand displacement, radioligand",,Ki,1.2 nM
CCOC(=O)[C@](CC)(CCC[S+]([O-])CCOCCOCCNC(=O)OC(C)(C)C)NC(=O)c1ccc(C2CC2)c(Cc2ccc(F)cc2)n1 (some centres unmarked),"ligand displacement, radioligand",cell membranes,Ki,326 nM
CC(C)C(NC(=O)c1nn(Cc2ccc(F)cc2)c2ccccc12)C(N)=O (centres unmarked),"calcium signal, agonist",,EC50,3.44 nM
C=C(C)[C@@H]1CCC(C)=C[C@H]1c1c(O)cc(CCC)cc1O,"ligand displacement, radioligand",cell membranes,Ki,503 nM
CCOC(=O)C(CCCOC)NC(=O)c1ccc(C2CC2)c(Cc2ccc(F)cc2)n1 (centres unmarked),"ligand displacement, radioligand",cell membranes,Ki,99 nM
CCCCC/C=C\C/C=C\C/C=C\C/C=C\CCCC(=O)N[C@H](C)CO,"ligand displacement, radioligand",cell membranes,Ki,19.8 nM
CCCCCc1cc(O)c(C/C=C(\C)CCC=C(C)C)c(O)c1C(=O)O,"ligand displacement, radioligand",cell membranes,Ki,4530 nM
